According to PubChem BioAssay AID775 (SRMLSC, 2007):
About 900 (0.69%) of roughly 130,000 compounds were called active. The sample holds actives, similar compounds and a random draw of the others, so the mix is not that of the screen.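 The calls were made as follows: active = inhibition above a set limit, placed 3 SD over the median of all compounds (cut at about 26% in these data); inactive = the rest.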

Assay: rescue of nicotinamide-shortened yeast lifespan – S. cerevisiae, OD615, primary screen (AID 775);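 also: 0% = nicotinamide-treated wells and 100% = cells grown without nicotinamide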
Conditions: S. cerevisiae growth with nicotinamide, at 10 µM, hits give high values, deaD strain in restrictive glucose medium
Procedure, shortened: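 assay system = DeaD-strain S. cerevisiae | measured by = absorbance at 615 nm | probe or stimulus = nicotinamide 1.5 mM | buffer or medium = CSMM-D glucose medium, restrictive | times = 48 h at 30 °C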

Structure (SMILES)	inhibition of the nicotinamide effect
C/C(=N/NC(=O)c1ccc(Br)o1)c1ccc(C)o1	-2.27% (inactive)
O=C(c1cccc(S(=O)(=O)N2CCOCC2)c1)N1CCOCC1	4.86% (inactive)
O=C(N/N=C/c1coc2ccccc2c1=O)c1cc2ccccc2o1	19.2% (inactive)
Cc1nc2ccccc2n1CC(=O)N/N=C/c1cccs1	2.27% (inactive)
O=C(NC(CC(=O)N1CCN(c2ccccc2)CC1)c1ccccc1)c1ccccc1Cl (stereo not drawn)	35.4% (active)
Cc1ccccc1NC(=O)c1ccccc1	43.2% (active)
COc1ccc(CNc2ccc3c(c2)CCC3)cc1OC	-10.1% (inactive)
COc1ccc(COC(=O)N/N=C(\C)CC(=O)Nc2ccc(Cl)cc2)cc1	-3.92% (inactive)
O=C(Cc1ccccc1)NCc1ccc(F)cc1	-0.44% (inactive)
Cn1c(=O)c(Sc2ccc(Cl)cc2)c(O)c2ccccc21	29.7% (active)
COc1cc(C(=O)NNC(=O)c2ccc(S(=O)(=O)N3CCCCC3)cc2)cc(OC)c1OC	-0.56% (inactive)
COc1ccc(C2C(C(=O)N3CCN(c4ccc(OC)cc4)CC3)c3ccccc3C(=O)N2C)cc1 (stereo not drawn)	-6.01% (inactive)
O=C(NCc1ccccc1Cl)C1CCC(CNc2c(N3CCCCC3)c(=O)c2=O)CC1 (stereo not drawn)	3.91% (inactive)
O=C(O)c1cccc(N2C(=O)Nc3ccccc3N2O)c1	4.66% (inactive)
O=C(Nc1ccc2ccccc2c1)/C(=C/c1cccc(Br)c1)NC(=O)c1ccco1	-1.18% (inactive)
CCOC(=O)C1CCN(C(=O)/C=C/c2cc(OC)c(OC)c(OC)c2)CC1	-0.86% (inactive)
COc1ccc(C2=NOC(COC(=O)c3ccc4ccccc4n3)C2)cc1 (stereo not drawn)	-3.92% (inactive)
O=S(=O)(ON(c1ccccc1)S(=O)(=O)c1ccccc1)c1ccccc1	43.7% (active)
CCc1cc(-c2n[nH]c(=S)n2CC(C)C)cs1	7.5% (inactive)
COc1ccc(C)cc1NC(=O)C(OC(=O)c1cccc(S(=O)(=O)N(C)c2ccccc2)c1)c1ccccc1 (stereo not drawn)	-5.56% (inactive)
CCCn1c(=O)c(-c2ccccc2)c(O)c2ccccc21	3.34% (inactive)
CCN(CC)c1ccc([N+](=O)[O-])cc1C(=O)O	4.32% (inactive)
O=C(CSc1nc2ccccc2o1)N1c2ccccc2Sc2ccc(Cl)cc21	-7.73% (inactive)
Cc1nc2c(C(=O)NCc3cccs3)cnn2c(C)c1Cc1ccc(F)cc1	7.32% (inactive)

Structure (SMILES)	inhibition of the nicotinamide effect
N#Cc1ccc(N2Cc3ccccc3/C2=N/C(=O)Nc2ccc(Cl)cc2)cc1	-2.85% (inactive)
CCS(=O)(=O)Nc1cccc(-c2cc(-c3ccccc3)c3cc(C)ccc3n2)c1	1.36% (inactive)
COC(=O)c1ccccc1OCC(=O)N1CCN(c2ccc(Cl)cc2)CC1	-19.3% (inactive)
CCN(c1ccccc1)S(=O)(=O)c1ccc(N)cc1	-3.49% (inactive)
CCCN1Cc2cccc(C(=O)NCc3ccccc3)c2C1=O	-14.6% (inactive)
CC(NC(=S)Nc1ccc(S(N)(=O)=O)cc1)c1ccc2c(c1)OCO2 (stereo not drawn)	-4.33% (inactive)
CC1CN(S(=O)(=O)c2ccc(C(=O)Nc3sccc3C(N)=O)cc2)CC(C)O1 (stereo not drawn)	0.65% (inactive)
CCCCCOc1ccc(/C=C/C(=O)NCCc2nc3ccccc3[nH]2)cc1OC	3.92% (inactive)
COc1ccc(CC(=O)Nc2ccc3c(c2)CCC3)cc1S(=O)(=O)N1CCOCC1	61% (active)
Cc1cc(C=O)c(C)n1-c1ccc(NC2CCCCC2)c([N+](=O)[O-])c1	-25.3% (inactive)
O=C(Nc1cccc([N+](=O)[O-])c1)c1ccc2c(c1)OCO2	-0.87% (inactive)
O=C1CCCC(O)=C1N=Nc1ccc2ncsc2c1	-3.17% (inactive)
CCCc1cc(=O)[nH]c(SCc2cc(=O)oc3c(C)c(C)ccc23)n1	4.9% (inactive)
CN(c1ccccc1)S(=O)(=O)c1cccc(NC(=O)Cc2c(F)cccc2Cl)c1	1.53% (inactive)
O=C(CN1C(=O)NC2(CCCCCC2)C1=O)NCc1cccs1	7.48% (inactive)
O=C(Cc1ccccc1)NNC1CC(=O)N(c2ccc(Br)cc2)C1=O (stereo not drawn)	-4.42% (inactive)
COc1cc(OC)c(-n2cc(-c3ccc(Cl)cc3)[nH]c2=O)cc1Cl	-0.64% (inactive)
Cc1cc(C)c(NC(=S)N2CCCC2C(=O)O)c(C)c1 (stereo not drawn)	-4.99% (inactive)
COc1cc(OC)c(-n2c(C)cc(C=O)c2C)cc1Cl	39.8% (active)
COc1cccc(NC(=O)Cc2ccc(C)cc2)c1	-12.4% (inactive)
CC(Sc1nc(-c2ccccc2)cc(C(F)(F)F)n1)C(=O)Nc1ccc2c(c1)OCO2 (stereo not drawn)	-1.2% (inactive)
CC(C)C(=O)N1CCN(CCN=CC2=C(O)CC(c3ccco3)CC2=O)CC1 (stereo not drawn)	-8.76% (inactive)
COc1ccc(NC(=O)/C(Cl)=C(/Cl)S(=O)Cc2ccc(C)cc2)cn1 (stereo not drawn)	45.5% (active)
CC(C)(C)c1ccc(C(=O)CSc2ncn[nH]2)cc1	-10.2% (inactive)
